Bioassay records (PubChem)
MEKK3 PB1 HTS = modulators of MEKK3-MEK5 PB1 binding, primary screen, biochemical, wildtype MEKK3, multiplex bead flow cytometry, Alexa488-MEK5; AID 1529, 2009; 1.4% of 290,000 active; Mitogen-activated protein kinase kinase kinase 3 (Homo sapiens), Q99759; bead-based flow cytometry, Alexa488-MEK5 binding to MEKK3; actives lie on both sides; 0 = blocked by unlabeled MEK5, 100 = vehicle; binding response (% of control), % at 10 µM;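 active = binding response more than 3 SD above or below the average of its plate-row segment, actives on both sides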;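 also: Alexa488 bead fluorescence after subtracting the streptavidin-only scavenger bead signal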
Target sequence (Q99759 whole entry, looked up): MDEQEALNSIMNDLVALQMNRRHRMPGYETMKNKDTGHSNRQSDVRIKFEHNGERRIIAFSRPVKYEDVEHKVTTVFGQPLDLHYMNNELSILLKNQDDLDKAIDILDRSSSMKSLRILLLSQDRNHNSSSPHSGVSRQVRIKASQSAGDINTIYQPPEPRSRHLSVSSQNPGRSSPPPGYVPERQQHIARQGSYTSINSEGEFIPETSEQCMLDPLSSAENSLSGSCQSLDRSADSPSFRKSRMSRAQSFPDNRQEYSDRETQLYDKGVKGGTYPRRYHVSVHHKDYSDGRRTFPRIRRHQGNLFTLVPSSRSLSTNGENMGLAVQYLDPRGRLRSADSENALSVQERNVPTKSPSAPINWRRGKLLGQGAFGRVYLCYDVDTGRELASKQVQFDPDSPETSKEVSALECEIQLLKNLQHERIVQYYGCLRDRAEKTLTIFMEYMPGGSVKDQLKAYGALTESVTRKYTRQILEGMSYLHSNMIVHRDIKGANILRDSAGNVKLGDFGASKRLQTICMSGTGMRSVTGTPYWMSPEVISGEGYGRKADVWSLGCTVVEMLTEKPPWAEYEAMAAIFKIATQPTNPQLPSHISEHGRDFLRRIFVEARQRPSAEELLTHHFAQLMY
HCV NS3 hel inh = inhibitors of HCV NS3 helicase, primary screen, biochemical, Cy5 molecular beacon fluorescence; 0.56% of 290,000 active; inhibition, % at 10.9 µM; Hepatitis C virus NS3 helicase; NS3 helicase DNA unwinding;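 active = inhibition above the mean of all tested compounds plus 3 SD, set per campaign, cut at about 35% in these data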;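 also: 0% = DMSO wells and 100% = thioflavine S control wells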
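Measured by: Cy5 fluorescence, 0 and 60 min reads / Assay system: NS3 helicase fragment of HCV / Control set: low DMSO, high thioflavine S at 110 µM / Times: 1 h reaction at 25 °C, ATP-initiated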
T cruzi inh = inhibitors of intracellular T. cruzi growth, primary screen, luminescence, NIH3T3 host cells | inhibition, % (no concentration beside the values) | T. cruzi beta-gal in NIH3T3, 90 h | 1.4% of 300,000 active | AID 1885, 2009;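 active = mean inhibition across valid replicates above about 55%, limit read from the data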;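 also: signal also drops with host cell toxicity which is not excluded here; 0% = plate median of DMSO wells and 100% = zero luminescence signal; higher percent means less beta-gal luminescence so fewer parasites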
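System: mouse NIH/3T3 fibroblasts infected with β-gal-expressing T. cruzi Tulahuen C4 / Input: NIH/3T3 cells, 5,000 per well / Buffer or medium: Low-serum DMEM with 2% FBS / Probe or stimulus: 5000 reporter trypomastigotes per well / Schedule: ≥90 h infection period, 3 h prior cell attachment / Measured by: GalScreen luminescence, 60 min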
MEKK2mut PB1 HTS = MEK5 binding signal on mutant MEKK2 PB1, primary screen, biochemical, multiplex bead flow cytometry, Alexa488-MEK5; Alexa488-MEK5 binding to MEKK2 mutant; percent response, % at 10 µM; AID 1530, 2009; 0.35% of 290,000 active; in the data active = percent response above about 24%, passing the limit was not always enough
MEKK2wt PB1 HTS = modulators of MEK5 binding to wildtype MEKK2, primary screen, biochemical, multiplex bead flow cytometry, Alexa488-MEK5. Mitogen-activated protein kinase kinase kinase 2 (Homo sapiens), Q9Y2U5. Alexa488-MEK5 binding to MEKK2 WT; actives lie on both sides. binding response (% of control), % at 10 µM. 1.1% of 290,000 active. AID 1531, 2009; in the data active = binding response below about 67% or above about 130%
DNA FID counter = compounds displacing fluorescent DNA intercalator, primary screen, artefact control for HCV NS3 helicase inhibitor project, biochemical, FID fluorescence; DNA fluorescent intercalator displacement; inhibition, % at 7.9 µM; 0.17% of 290,000 active; AID 1845, 2009; in the data active = inhibition above about 37%;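 also: 0% = vehicle and 100% = reference compound; higher means more ethidium bromide displaced from hairpin DNA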
* = called active by the depositor; . = not tested or not shown. This is a sample that favours compounds with a hit; in the whole collection about 4.1% have one here.

SMILES | MEKK3 PB1 HTS | HCV NS3 hel inh | T cruzi inh | MEKK2mut PB1 HTS | MEKK2wt PB1 HTS | DNA FID counter
Cc1cc(N2CCN(Cc3nc(-c4ccc(Cl)cc4)oc3C)CC2)cc(C)n1 | 103 | -14 | 19 | 18 | 126 | 8
CC1CCc2c(sc(NC(=O)Cn3cnc([N+](=O)[O-])n3)c2C(N)=O)C1 (configuration not stated) | 108 | 4 | 68* | 0 | 103 | -3
Cc1ccc(C)c(NC(=O)C2CCCN2S(=O)(=O)c2ccc3c(c2)n(C)c(=O)c(=O)n3C)c1 (configuration not stated) | 108 | -4 | -3 | -4 | 99 | -4
CSC1=NCCN1CCOc1ccccc1 | 110 | 2 | 17 | -1 | 112 | -7
COC(=O)[C@H]1[C@H]2C[C@@H]3c4[nH]c5cc(OC)ccc5c4CCN3C[C@H]2C[C@@H](OC(=O)c2ccc(N)cc2)[C@@H]1OC | 92 | -44 | 58* | -13 | 88 | -16
Cc1nc2c(ccc3nc(NC(=O)c4ccc5c(c4)OCCO5)sc32)s1 | 100 | -15 | 57* | 1 | 100 | 3
CC(=NCCc1c(C)[nH]c2ccc(OCc3ccccc3)cc12)C1=C(O)CC(c2ccccc2)CC1=O (configuration not stated) | 102 | -3 | 58* | -1 | 100 | -5
CS(=O)(=O)NCCSCc1c(Cl)cccc1Cl | 100 | 4 | 75* | 12 | 103 | -2
CCOC(=O)N1CCN(CC(O)COc2ccc(C)c(C)c2)CC1 (configuration not stated) | 105 | 0 | 3 | 8 | 110 | -13
COc1ccc(S(=O)(=O)N2CCOC2CNC(=O)C(=O)NCCc2ccc(S(N)(=O)=O)cc2)cc1 (configuration not stated) | 101 | 2 | -17 | -1 | 101 | -16
CCOC(=O)N1CCN(C(=O)c2oc3ccc(S(=O)(=O)N4CCOCC4)cc3c2C)CC1 | 107 | 10 | -2 | 3 | 117 | -30
Cc1ccc2nc3c(c(N)c2c1)CCN3C | 106 | -7 | 28 | 11 | 113 | 42*
CCCC(CCC(=O)Nc1ccn(-c2ccccc2)n1)C(=O)O (configuration not stated) | 93 | 2 | -15 | -10 | 98 | -12
CN1CCN(c2ccc(S(=O)(=O)N3CCCCC3)cc2NC(=O)COc2cccc(Cl)c2)CC1 | . | . | 66* | . | . | .
Cc1ccc(NC2CCCN(C(=O)CSc3ccncc3)C2)cc1C (configuration not stated) | 104 | -16 | 56* | 4 | 109 | -22
O=C(CSc1nnc(-c2ccc(F)cc2)c2ccccc12)Nc1cccc(Cl)c1 | 107 | -13 | 60* | 25 | 117 | -2
CN(C)C(=O)C[n+]1ccc(C(N)=O)cc1 | 96 | 7 | 11 | -1 | 96 | -1
CCCc1cc(=O)n2[nH]c(-c3ccc(Cl)cc3)cc2n1 | 106 | -3 | -3 | 5 | 113 | -10
O=[N+]([O-])c1ccc(-[n+]2ccc3ccccc3c2)c([N+](=O)[O-])c1 | . | . | 71* | . | . | .
Cc1nc(C)c(C(=O)N2CCCC(C(=O)c3cc(F)ccc3F)C2)s1 (configuration not stated) | 101 | 1 | -3 | 5 | 109 | -28
CNc1ccc(Oc2nc([N+](=O)[O-])nn2C)cc1 | 98 | 3 | 69* | -6 | 95 | -1
CCOc1ccc2nc(N3CCCC(C(=O)NCCCN4CC(C)CC(C)C4)C3)sc2c1 (configuration not stated) | 107 | -25 | 49 | 16 | 142* | 35
CCCCN(C)CCNC(=O)c1nn(-c2ccc(OC)cc2)c(=O)c2c1c1ccccc1n2C | 99 | -46 | 61* | 12 | 129 | 26
Cc1[nH]c2c(Cl)cccc2c(=O)c1CN1CCCCCC1 | 103 | 19 | 57* | 20 | 107 | -11
CN1CCN(c2oc(-c3ccccc3)nc2S(=O)(=O)c2ccc(Br)cc2)CC1 | 108 | -82 | 23 | 9 | 118 | 14
